Assay outcomes (PubChem)
This is a sample that favours compounds with a hit; in the whole collection about 2.7% have one here.
sdo1 growth: restores growth of sdo1-depleted yeast; z-score at 10 µM; S. cerevisiae sdo1-depleted JHY4D growth rescue, OD600 30 h; stronger effect = higher value; pdr5 snq2 efflux-pump mutant strain; AID 817; 0.21% of 140,000 active;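 active = z-score above 3 at both the 24 hr and the 30 hr optical density reads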
Yeast growth inh: chemicals that inhibit yeast BB579 growth in restrictive medium (lifespan-shortening candidates); S. cerevisiae BB579 growth, OD615, 48 h; inhibition, % at 10 µM; 0.51% of 140,000 active; AID 804;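 active = inhibition above a set limit, 3 SD over the mean compound inhibition, cut at about 44% in these data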
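System: DeaD yeast strain BB579; buffer or medium: CSMM-D dextrose restrictive medium; technique: OD at 615 nm; schedule: 4 h cell preincubation, 48 h compound exposure, 30 °C humidified; doses: single 10 µM dose; controls: amphotericin B 10 µg/mL, positive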
RAM network inh: yeast RAM network inhibition. S. cerevisiae dse1pr::URA3 reporter, 5-FOA growth OD615, 2 d; analog-sensitive cbk1-as2 kinase mutant strain. inhibition, % at 50 µM. 1.8% of 190,000 active;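 active = inhibition above a set limit, 3 SD over mean compound inhibition, cut at about 8.4% in these data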;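 also: inhibition rescues growth on 5-FOA so higher OD means more RAM inhibition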
Yeast life ext: extends the lifespan of yeast; S. cerevisiae growth with nicotinamide, OD615; deaD strain in restrictive glucose medium; 0.68% of 130,000 active; inhibition of the nicotinamide effect, % at 10 µM;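 active = inhibition above a set limit, placed 3 SD over the median of all compounds, cut at about 26% in these data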
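Assay system: engineered S. cerevisiae DeaD replicative-lifespan strain, galactose-grown log-phase cells; Buffer or medium: CSMM-D glucose medium, restrictive; Probe or stimulus: nicotinamide 1.5 mM; Compound: single dose 10 µM compound, 0.25% DMSO; Schedule: 4 h preincubation then 48 h treatment at 30 °C; Technique: OD615 measurement.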
Numbers stand for hits.

CCc1ccc2nc(N3C(=O)C(O)=C(C(=O)c4ccco4)C3c3cccs3)sc2c1 (stereo not drawn) was read as sdo1 growth inactive, Yeast growth inh inactive, RAM network inh inactive and Yeast life ext 44.7.
`Cn1c(SCC(=O)N/N=C/c2ccc([N+](=O)[O-])s2)nnc1-c1ccc(Cl)cc1` gave sdo1 growth inactive, Yeast growth inh 99.4, RAM network inh inactive and Yeast life ext inactive.
`O=C(CN1CCc2ccccc2C1)Nc1cccc(S(=O)(=O)N2CCCC2)c1` gave RAM network inh inactive.
COC(=O)CN(c1ccc(OC)cc1)S(=O)(=O)c1ccc(OC)c(OC)c1 was read as sdo1 growth inactive, Yeast growth inh inactive, RAM network inh inactive and Yeast life ext inactive.
`CCOc1cc(NC(=O)c2ccccn2)c(OCC)cc1NC(=O)c1cccc(C)c1` gave RAM network inh 9.6.
COc1ccc(C(=O)NCc2ccc3c(c2)cc(C)n3C)cc1OC was read as RAM network inh inactive.
For COC(=O)[C@H](C)[C@@H]1C[C@@]1(C)[C@@H](NC(=O)OCc1ccccc1)c1ccccc1 the results were sdo1 growth inactive, Yeast growth inh inactive, RAM network inh 8.6 and Yeast life ext inactive.
Screening COc1ccc(/C=C2\SC(=NCc3ccccc3)N(Cc3ccccc3)C2=O)cc1OC returned sdo1 growth inactive, Yeast growth inh inactive, RAM network inh 9.4 and Yeast life ext inactive.
CC(CO)Nc1nc(SCc2ccccc2)nc2sc3c(c12)CCC3 (stereo not drawn) was read as sdo1 growth inactive, Yeast growth inh inactive, RAM network inh inactive and Yeast life ext inactive.
Screening CN=c1scc(-c2cccs2)n1/N=C/c1ccccc1O returned sdo1 growth inactive, Yeast growth inh inactive, RAM network inh 8.9 and Yeast life ext inactive.
Screening CCn1ncc(/C=N/NC(=O)c2ccc3c(c2)OCO3)c1C returned sdo1 growth inactive, Yeast growth inh inactive, RAM network inh inactive and Yeast life ext 119.6.
O=C(OC1CCCCC1)c1ccc2c(c1)C1C=CCC1C(C(=O)O)N2 (stereo not drawn) was read as sdo1 growth inactive, Yeast growth inh inactive, RAM network inh 11 and Yeast life ext inactive.
`Cc1nnc(SCC(=O)N2CCCC2)n(N)c1=O` gave RAM network inh inactive.
For COc1ccc(NC(=O)CCC(=O)N(Cc2ccc(OC)c(OC)c2)c2nccs2)cc1 the results were sdo1 growth inactive, Yeast growth inh inactive, RAM network inh 10.4 and Yeast life ext inactive.
CC[C@@H](C(=O)n1nc(C)cc1C)[C@H](NS(=O)(=O)c1ccc(C)cc1)c1ccccc1 was read as sdo1 growth inactive, Yeast growth inh inactive, RAM network inh 10.0 and Yeast life ext inactive.
For CCOc1ccc(NS(=O)(=O)c2ccc3ncsc3c2)cc1 the results were RAM network inh inactive.
`C=COC(=O)CSc1nc(-c2cccs2)ccc1C#N` gave sdo1 growth inactive, Yeast growth inh inactive, RAM network inh inactive and Yeast life ext inactive.
`O=C(NC(=S)N(CCO)Cc1ccccc1)c1cc(Br)ccc1Cl` gave RAM network inh inactive.
CCN(CC)CCNC(=O)c1cc2cc(Br)ccc2s1 was read as RAM network inh inactive.
`N#CSCC(=O)c1cccc2ccccc12` gave sdo1 growth inactive, Yeast growth inh 84, RAM network inh inactive and Yeast life ext inactive.
COc1cc(/C=C/C(=O)CC(=O)/C=C/c2ccc(O)c(OC)c2)ccc1O was read as sdo1 growth inactive, Yeast growth inh inactive, RAM network inh 8.7 and Yeast life ext inactive.
CN(Cc1ccccc1)S(=O)(=O)c1ccc2[nH]cc(C(=O)NCC3CCCO3)c(=O)c2c1 (stereo not drawn) was read as sdo1 growth inactive, Yeast growth inh inactive, RAM network inh 8.7 and Yeast life ext inactive.
`COc1cc(OC)cc(-c2nnc(SCC(=O)N3CCCc4ccccc43)o2)c1` gave sdo1 growth inactive, Yeast growth inh inactive, RAM network inh inactive and Yeast life ext inactive.
O=C(NNC1=Nc2cccc3cccc1c23)c1ccccc1Br was read as sdo1 growth inactive, Yeast growth inh inactive, RAM network inh inactive and Yeast life ext 38.4.
For O=C(c1ccc(S(=O)(=O)N2CCOCC2)cc1)N1CCOCC1 the results were RAM network inh inactive.
Screening O=c1cc(CSc2nnc(-c3cccs3)n2Cc2ccccc2)nc2sc3ccccc3n12 returned sdo1 growth inactive, Yeast growth inh inactive, RAM network inh 8.6 and Yeast life ext inactive.
O=c1c2ccccc2nc(SCc2cccc(F)c2)n1C1CCCC1 was read as sdo1 growth inactive, Yeast growth inh inactive, RAM network inh 11 and Yeast life ext inactive.
`CC(C(=O)OCc1nnc(-c2ccccc2)o1)N1C(=O)C2CCCCC2C1=O` (stereo not drawn) gave RAM network inh inactive.
Screening Cc1cc(Br)ccc1OCC(=O)NNC(=O)C(=O)Nc1ccccc1 returned RAM network inh inactive.
For COc1cc(OC)cc(C(=O)NCc2ccc(-n3cccc3)cc2)c1 the results were RAM network inh 11.3.
`Cc1ccc(C)c(C(=O)COC(=O)c2cc(Cl)nc3ccccc23)c1` gave sdo1 growth inactive, Yeast growth inh inactive, RAM network inh 9.6 and Yeast life ext inactive.
N#C/C(=C/c1ccc(CNC(=O)C(=O)Nc2cc(Cl)cc(Cl)c2)o1)C(=O)NCc1cccnc1 was read as sdo1 growth inactive, Yeast growth inh inactive, RAM network inh 8.6 and Yeast life ext inactive.
COc1ccc(C(C[N+](=O)[O-])c2c(-c3ccccc3)cc3ccccn23)cc1OC (stereo not drawn) was read as sdo1 growth inactive, Yeast growth inh inactive, RAM network inh inactive and Yeast life ext inactive.
Screening O=C(NCc1ccccc1)C1=C[C@@H](c2csc3ccccc23)C[C@@H](OCCCCO)O1 returned RAM network inh 10.8.
`CC(C)Oc1cccc(C(=O)C2CCCN(C(=O)c3ccnn3C)C2)c1` (stereo not drawn) gave RAM network inh inactive.
`C=CCNC(=O)C1CCN(c2ccc(S(=O)(=O)N3CCOCC3)cc2[N+](=O)[O-])CC1` gave RAM network inh inactive.
For COc1ccc(/C=N/N=C2/CC(C)(C)Cc3n[nH]c(=O)cc32)cc1 the results were RAM network inh inactive.
O=C(CCc1nc2ccccc2c(=O)[nH]1)OCCOc1ccc(Cl)cc1 was read as RAM network inh inactive.
For CCOc1cc(OCC)cc(C(=O)NCCCN2CCOCC2)c1 the results were RAM network inh inactive.
For Fc1cccc(CO/N=C/c2c(-c3ccccc3)nc3ccc(Cl)cn23)c1 the results were sdo1 growth inactive, Yeast growth inh inactive, RAM network inh 9.1 and Yeast life ext inactive.
For COc1ccc(N(CC(=O)Nc2ccccc2C(N)=O)S(=O)(=O)c2ccc(C)c([N+](=O)[O-])c2)cc1 the results were RAM network inh 10.1.
Cc1ccc(Cn2cc(C(=O)c3ccc(F)cc3)c(=O)c3cc4c(cc32)OCCO4)cc1 was read as sdo1 growth inactive, Yeast growth inh inactive, RAM network inh 10.3 and Yeast life ext inactive.
Screening C/C(O)=c1/ccc2cccc3nc(C)nc1c23 returned sdo1 growth inactive, Yeast growth inh 69.3, RAM network inh inactive and Yeast life ext inactive.
For O=C(c1ccc2c(c1)OCO2)C1CCCN(C2CCN(CCc3ccccc3)CC2)C1 (stereo not drawn) the results were RAM network inh inactive.
For O=c1[nH]c(CN2CCN(S(=O)(=O)c3cccs3)CC2)nc2c(Br)cc(Br)cc12 the results were RAM network inh inactive.
